Measurements published in ChEMBL document CHEMBL4340532, “Design, synthesis, and biological evaluation of novel 2'-deoxy-2'-fluoro-2'-C-methyl 8-azanebularine derivatives as potent anti-HBV agents” (Bioorg Med Chem Lett, 2019).

Columns and labels:
Hepatitis B virus [1] = assay: Antiviral activity against lamivudine-resistant Hepatitis B virus harboring L180M/M204V mutant infected in human HepG2.2.15 cells assessed as inhibition of extracellular HBV DNA replication at 10 uM measured on day 3 by FQ-PCR analysis relative to control; type: functional; conditions: HepG2.2.15, 72 h
Procedure, shortened: (§1)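 Lamivudine-resistant cell line transfected with the L180M/M204V mutant, exposed to 10, 20 or 40 µM for 3, 6 or 9 days. Intracellular and extracellular HBV DNA levels measured.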

Hepatitis B virus [2] = assay: (§2) Antiviral activity against Hepatitis B virus infected in human HepG2.2.15 cells assessed as inhibition of extracellular HBV DNA replication at 40 uM supplemented with fresh medium containing compound every 3 days for 9 days measured post-last dose by FQ-PCR analysis relative to control; type: functional
Procedure, shortened: (§3)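 HepG2.2.15 cultures were treated at 10, 20 or 40 µM for 3, 6 and 9 days. Both intracellular and extracellular HBV DNA levels were then determined and compared with untreated cells.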

Hepatitis B virus [3] = assay: as §2, with “against lamivudine-resistant” for “against”, “virus harboring L180M/M204V mutant” for “virus”, “6” for “9”; type: functional; procedure, shortened: as §1
Hepatitis B virus [4] = assay: as §2, with “against lamivudine-resistant” for “against”, “virus harboring L180M/M204V mutant” for “virus”; type: functional; procedure, shortened: as §1
Hepatitis B virus [5] = assay: as §2, with “against lamivudine-resistant” for “against”, “virus harboring L180M/M204V mutant” for “virus”, “20” for “40”, “6” for “9”; type: functional; procedure, shortened: as §1
[6] = system: HepG2 cells (Homo sapiens); assay: Cytotoxicity against human HepG2 cells at 40 uM supplemented with fresh medium containing compound every 3 days for 9 days measured post-last dose
Hepatitis B virus [7] = assay: Antiviral activity against Hepatitis B virus infected in human HepG2.2.15 cells assessed as inhibition of HBsAg secretion at 20 uM supplemented with fresh medium containing compound every 3 days for 6 days and measured on day 9 by ELISA relative to control; type: functional
Procedure, shortened: (§4)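 HepG2.2.15 cells were exposed to compound for up to 9 days. The initial screen used 20 µM for 9 days, with lamivudine (20 µM) as positive control. Follow-up used 10, 20 or 40 µM sampled at days 3, 6 and 9. HBsAg and HBeAg were quantified in culture supernatant by ELISA and compared with a no-drug control. Results are mean ± SD of three experiments.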

Hepatitis B virus [8] = assay: Antiviral activity against Hepatitis B virus infected in human HepG2.2.15 cells assessed as inhibition of extracellular HBV DNA replication at 10 uM supplemented with fresh medium containing compound every 3 days for 6 days measured post-last dose by FQ-PCR analysis relative to control; type: functional; procedure, shortened: as §3
Hepatitis B virus [9] = assay: Antiviral activity against Hepatitis B virus infected in human HepG2.2.15 cells assessed as inhibition of intracellular HBV DNA replication at 20 uM supplemented with fresh medium containing compound every 3 days for 9 days measured post-last dose by FQ-PCR analysis relative to control; type: functional; procedure, shortened: as §3
Hepatitis B virus [10] = assay: Antiviral activity against lamivudine-resistant Hepatitis B virus harboring L180M/M204V mutant infected in human HepG2.2.15 cells assessed as inhibition of intracellular HBV DNA replication at 10 uM measured on day 3 by FQ-PCR analysis relative to control; type: functional; conditions: HepG2.2.15, 72 h; procedure, shortened: as §1
Hepatitis B virus [11] = assay: (§5) Antiviral activity against Hepatitis B virus infected in human HepG2.2.15 cells assessed as inhibition of extracellular HBV DNA replication at 40 uM supplemented with fresh medium containing compound every 3 days for 6 days measured post-last dose by FQ-PCR analysis relative to control; type: functional; procedure, shortened: as §3
Hepatitis B virus [12] = assay: (§6) Antiviral activity against Hepatitis B virus infected in human HepG2.2.15 cells assessed as inhibition of extracellular HBV DNA replication at 10 uM supplemented with fresh medium containing compound every 3 days for 9 days measured post-last dose by FQ-PCR analysis relative to control; type: functional; procedure, shortened: as §3
Hepatitis B virus [13] = assay: as §2, with “against lamivudine-resistant” for “against”, “virus harboring L180M/M204V mutant” for “virus”, “20” for “40”; type: functional; procedure, shortened: as §1
Hepatitis B virus [14] = assay: Antiviral activity against Hepatitis B virus infected in human HepG2.2.15 cells assessed as inhibition of intracellular HBV DNA replication at 20 uM measured on day 3 by FQ-PCR analysis relative to control; type: functional; conditions: HepG2.2.15, 72 h; procedure, shortened: as §3
Hepatitis B virus [15] = assay: Antiviral activity against Hepatitis B virus infected in human HepG2.2.15 cells assessed as inhibition of extracellular HBV DNA replication at 20 uM supplemented with fresh medium containing compound every 3 days for 6 days measured post-last dose by FQ-PCR analysis relative to control; type: functional; procedure, shortened: as §3
Hepatitis B virus [16] = assay: as §5, with “against lamivudine-resistant” for “against”, “virus harboring L180M/M204V mutant” for “virus”, “intracellular” for “extracellular”; type: functional; procedure, shortened: as §1
Hepatitis B virus [17] = assay: Antiviral activity against Hepatitis B virus infected in human HepG2.2.15 cells assessed as inhibition of intracellular HBV DNA replication at 40 uM supplemented with fresh medium containing compound every 3 days for 9 days measured post-last dose by FQ-PCR analysis relative to control; type: functional; procedure, shortened: as §3
Hepatitis B virus [18] = assay: as §6, with “against lamivudine-resistant” for “against”, “virus harboring L180M/M204V mutant” for “virus”; type: functional; procedure, shortened: as §1
Hepatitis B virus [19] = assay: Antiviral activity against Hepatitis B virus infected in human HepG2.2.15 cells assessed as inhibition of HBeAg secretion at 20 uM supplemented with fresh medium containing compound every 3 days for 6 days and measured on day 9 by ELISA relative to control; type: functional; procedure, shortened: as §4
Hepatitis B virus [20] = assay: Antiviral activity against Hepatitis B virus infected in human HepG2.2.15 cells assessed as inhibition of intracellular HBV DNA replication at 40 uM supplemented with fresh medium containing compound every 3 days for 6 days measured post-last dose by FQ-PCR analysis relative to control; type: functional
Procedure, shortened: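 HepG2.2.15 cells exposed to 10, 20 or 40 µM for 3, 6 or 9 days; intracellular and extracellular HBV DNA levels measured.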

[21] = Cytotoxicity against human HepG2 cells after 3 days by MTT assay; type: cell-based
Procedure, shortened: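 HepG2 cells were exposed to compound for 3 or 9 days and viability was read by MTT assay. CC50 is the concentration causing 50% cytotoxicity. Results are mean ± SD of three experiments.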

## C[C@@]1(F)[C@H](O)[C@@H](CO)O[C@H]1n1nnc2c(Nc3ccc(Cl)cc3F)ncnc21
Hepatitis B virus [1]
  inhibition at 10 µM: 11%
Hepatitis B virus [2]
  inhibition (INH): 82.5%
Hepatitis B virus [3]
  inhibition (INH): 61.1%
Hepatitis B virus [4]
  inhibition (INH): 83.6%
Hepatitis B virus [5]
  inhibition (INH): 49.5%
[6]
  inhibition (INH): 7.7%
Hepatitis B virus [7]
  inhibition (INH): 39.7%
Hepatitis B virus [8]
  inhibition (INH): 31.1%
Hepatitis B virus [9]
  inhibition (INH): 67.4%
Hepatitis B virus [10]
  inhibition at 10 µM: 5%
Hepatitis B virus [11]
  inhibition (INH): 68.9%
Hepatitis B virus [12]
  inhibition (INH): 36.9%
Hepatitis B virus [13]
  inhibition (INH): 61.4%
Hepatitis B virus [14]
  inhibition at 20 µM: 28.1%
Hepatitis B virus [15]
  inhibition (INH): 42.6%
Hepatitis B virus [16]
  inhibition (INH): 66.3%
Hepatitis B virus [17]
  inhibition (INH): 80.2%
Hepatitis B virus [18]
  inhibition (INH): 32.1%
Hepatitis B virus [19]
  inhibition (INH): 31.6%
Hepatitis B virus [20]
  inhibition (INH): 65.2%
[21]
  CC50 at 72 h: 409 µM
